What all share (format): functional, cell-based
The test system of one experiment is L1210. Briefly: Cytotoxicity against mouse L1210 cells after 2 days by MTT assay. An outline of the steps:
(§1)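 Cells were seeded at 5 × 10³ per well and exposed to eight compound concentrations (50, 25, 12.5, 6.25, 3.13, 1.56, 0.78, 0.39), with positive and blank controls. Incubation was 2 days at 37 °C and 5% CO₂. MTT (5 mg/mL stock) was then added for 4 h. After the supernatant was removed, formazan was dissolved in DMSO for 20 min at room temperature. OD was read at 570 nm, and viability was expressed as % of compound-free medium controls.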

A further experiment concerns K562. As to the kind of experiment: Cytotoxicity against human K562 cells after 2 days by MTT assay. In short, it runs like this:
as §1

In a further experiment the test system is A549. Briefly: Cytotoxicity against human A549 cells after 2 days by MTT assay. In short, it runs like this: as §1

A word on the IC50: it is the midpoint of a concentration-inhibition curve. Read a low IC50 as higher potency.

As to `COc1cc2c3cc1Oc1c(OC)c(OC)cc4c1[C@@H](Cc1ccc(O[C@@H]5O[C@H](COC(C)=O)[C@@H](OC(C)=O)[C@H](OC(C)=O)[C@H]5OC(C)=O)c(c1)Oc1ccc(cc1)C[C@@H]3N(C)CC2)N(C)CC4`, the half-inhibitory concentration (IC50) in the experiment on L1210 (Mus musculus, L1210, 48 h) is 0.57 µM; with K562 (Homo sapiens, K562, 48 h), 1.96 µM; in the experiment with A549 (Homo sapiens, A549, 48 h), 29.5 µM.
For `COc1cc2c3cc1Oc1c(OC)c(OC)cc4c1[C@@H](Cc1ccc(O[C@@H]5O[C@H](COC(C)=O)[C@H](OC(C)=O)[C@H](OC(C)=O)[C@H]5OC(C)=O)c(c1)Oc1ccc(cc1)C[C@@H]3N(C)CC2)N(C)CC4`, in that order: 2.17 µM, 2.03 µM and 43 µM.
For `COc1cc2c3cc1Oc1c(OC)c(OC)cc4c1[C@@H](Cc1ccc(O[C@@H]5OC[C@@H](OC(C)=O)[C@H](OC(C)=O)[C@H]5OC(C)=O)c(c1)Oc1ccc(cc1)C[C@@H]3N(C)CC2)N(C)CC4`, in that order: 1.27 µM, 1.55 µM and no less than 50 µM.
Consider `COc1cc2c3cc1Oc1c(OC)c(OC)cc4c1[C@@H](Cc1ccc(O[C@@H]5O[C@H](COC(C)=O)[C@@H](O[C@@H]6O[C@H](COC(C)=O)[C@@H](OC(C)=O)[C@H](OC(C)=O)[C@H]6OC(C)=O)[C@H](OC(C)=O)[C@H]5OC(C)=O)c(c1)Oc1ccc(cc1)C[C@@H]3N(C)CC2)N(C)CC4` [listing 1 of 2 here], for which the IC50 in the experiment with L1210 (l1210) came out at 0.3 µM; with K562 (k562), 2.23 µM; with A549 (Homo sapiens, A549, 48 h), 27.8 µM.
As to `COc1cc2c3cc1Oc1c(OC)c(OC)cc4c1[C@@H](Cc1ccc(O[C@@H]5O[C@H](COC(C)=O)[C@@H](O[C@@H]6O[C@H](COC(C)=O)[C@H](OC(C)=O)[C@H](OC(C)=O)[C@H]6OC(C)=O)[C@H](OC(C)=O)[C@H]5OC(C)=O)c(c1)Oc1ccc(cc1)C[C@@H]3N(C)CC2)N(C)CC4`, the IC50 was 2.03 µM in the experiment with L1210 (Mus musculus, L1210, 48 h); 3.56 µM with K562 (Homo sapiens, K562, 48 h); no less than 50 µM in the experiment on A549 (Homo sapiens, A549, 48 h).
Regarding `COc1cc2c3cc1Oc1c(OC)c(OC)cc4c1[C@@H](Cc1ccc(O[C@H]5O[C@@H](COC(C)=O)[C@H](OC(C)=O)[C@@H](OC(C)=O)[C@@H]5OC(C)=O)c(c1)Oc1ccc(cc1)C[C@@H]3N(C)CC2)N(C)CC4`, the IC50 in the experiment with L1210 (Mus musculus, L1210, 48 h) is 2.74 µM; in the experiment with K562 (Homo sapiens, K562, 48 h), no less than 50 µM; in the experiment with A549 (Homo sapiens, A549, 48 h), no less than 50 µM.
On to `COc1cc2c3cc1Oc1c(OC)c(OC)cc4c1[C@@H](Cc1ccc(O[C@@H]5O[C@H](CO)[C@@H](O[C@@H]6O[C@H](CO)[C@@H](O)[C@H](O)[C@H]6O)[C@H](O)[C@H]5O)c(c1)Oc1ccc(cc1)C[C@@H]3N(C)CC2)N(C)CC4`, for which the IC50 was 10.6 µM with L1210 (Mus musculus, L1210, 48 h); no less than 50 µM with K562 (Homo sapiens, K562, 48 h); no less than 50 µM with A549 (Homo sapiens, A549, 48 h).
For the compound `COc1cc2c3cc1Oc1c(OC)c(OC)cc4c1[C@@H](Cc1ccc(O)c(c1)Oc1ccc(cc1)C[C@@H]3N(C)CC2)N(C)CC4`, the IC50 in the experiment on L1210 (Mus musculus, L1210, 48 h) came out at 2.73 µM; in the experiment on K562 (Homo sapiens, K562, 48 h) it was 4 µM; in the experiment with A549 (Homo sapiens, A549, 48 h), 39.7 µM.
Turning to `COc1cc2c3cc1Oc1c(OC)c(OC)cc4c1[C@@H](Cc1ccc(O[C@@H]5O[C@H](COC(C)=O)[C@@H](O[C@@H]6O[C@H](COC(C)=O)[C@@H](OC(C)=O)[C@H](OC(C)=O)[C@H]6OC(C)=O)[C@H](OC(C)=O)[C@H]5OC(C)=O)c(c1)Oc1ccc(cc1)C[C@@H]3N(C)CC2)N(C)CC4` [listing 2 of 2 here], the values for the IC50 with L1210 (l1210), in the experiment on K562 (k562) and with A549 (a549) were 1.85 µM, no less than 50 µM and no less than 50 µM, respectively.

The record behind these values is ChEMBL document CHEMBL2040730, “Synthesis of berbamine acetyl glycosides and evaluation of antitumor activity” (Eur J Med Chem, 2012).
